Among the data in ChEMBL document CHEMBL1137702, “Identification of hydrolytically stable and selective P2Y(1) receptor agonists” (Eur J Med Chem, 2009) are Activity values, retold here.

Assay [1] addresses T1, Ectonucleotide pyrophosphatase/phosphodiesterase family member 3 (Homo sapiens) (UniProt O14638).
T1 sequence (whole entry): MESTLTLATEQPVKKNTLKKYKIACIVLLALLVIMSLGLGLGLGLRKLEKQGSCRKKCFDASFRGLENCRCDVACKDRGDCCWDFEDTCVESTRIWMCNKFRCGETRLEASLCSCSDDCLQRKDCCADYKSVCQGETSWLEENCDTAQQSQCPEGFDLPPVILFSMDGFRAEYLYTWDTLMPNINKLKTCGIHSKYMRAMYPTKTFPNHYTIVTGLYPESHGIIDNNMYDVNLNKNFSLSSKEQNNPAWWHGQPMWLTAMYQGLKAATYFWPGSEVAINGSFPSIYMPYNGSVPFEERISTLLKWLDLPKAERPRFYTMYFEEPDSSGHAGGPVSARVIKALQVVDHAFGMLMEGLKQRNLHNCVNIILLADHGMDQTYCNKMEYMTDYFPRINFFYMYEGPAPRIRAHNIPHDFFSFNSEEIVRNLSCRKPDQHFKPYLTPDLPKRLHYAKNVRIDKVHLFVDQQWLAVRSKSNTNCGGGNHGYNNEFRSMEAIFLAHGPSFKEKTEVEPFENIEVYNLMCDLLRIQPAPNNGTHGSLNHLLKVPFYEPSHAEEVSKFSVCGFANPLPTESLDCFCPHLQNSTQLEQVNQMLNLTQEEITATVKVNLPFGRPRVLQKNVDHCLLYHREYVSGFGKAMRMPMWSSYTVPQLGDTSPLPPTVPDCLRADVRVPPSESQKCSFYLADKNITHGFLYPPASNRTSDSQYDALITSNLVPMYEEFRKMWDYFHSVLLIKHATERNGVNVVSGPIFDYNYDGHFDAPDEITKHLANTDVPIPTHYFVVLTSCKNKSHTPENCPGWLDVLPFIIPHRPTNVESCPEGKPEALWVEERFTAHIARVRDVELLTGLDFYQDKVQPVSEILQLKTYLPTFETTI
In words: Inhibition of human NPP3 expressed in human 293T cells. The format is cell-based.

In assay [2] the target is T1, Ectonucleotide pyrophosphatase/phosphodiesterase family member 3 (Homo sapiens). The experiment in a line: Activity of human NPP3 expressed in human 293T cells assessed as drug hydrolysis at 100 uM after 20 mins by reverse-phase HPLC relative to p-nitrophenyl-thymidine-5-monophosphate. It counts as cell-based. On the set-up: scale not given: the % may be the effect or the level left. An outline of the steps: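 Crude extract of 293T cells transfected with human NPP1 or NPP3, pre-incubated 3 min at 37 °C in 1 mM CaCl2, 140 mM NaCl, 5 mM KCl, 50 mM Tris pH 8.5. Substrate at 100 µM final for 20 min, stopped in ice-cold perchloric acid and neutralized with KOH. Loss of analogue quantified by reverse-phase HPLC with ion-pair phosphate mobile phase pH 7.0. pnp-TMP (p-nitrophenol at 410 nm) served as the 100% reference.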

For assay [3], the target named is P2Y purinoceptor 6 (Rattus norvegicus) (UniProt Q63371). The experiment in a line: Agonist activity at rat P2Y6 receptor expressed in human 1321N1 cells assessed as increase in intracellular calcium concentration at 100 uM by dual-excitation spectrofluorimetric analysis. The format is functional, cell-based. On the technique in general: Calcium flux is commonly read through the fluorescence of an indicator in the cells.
P2Y purinoceptor 6 (Rattus norvegicus), sequence (Q63371 whole entry): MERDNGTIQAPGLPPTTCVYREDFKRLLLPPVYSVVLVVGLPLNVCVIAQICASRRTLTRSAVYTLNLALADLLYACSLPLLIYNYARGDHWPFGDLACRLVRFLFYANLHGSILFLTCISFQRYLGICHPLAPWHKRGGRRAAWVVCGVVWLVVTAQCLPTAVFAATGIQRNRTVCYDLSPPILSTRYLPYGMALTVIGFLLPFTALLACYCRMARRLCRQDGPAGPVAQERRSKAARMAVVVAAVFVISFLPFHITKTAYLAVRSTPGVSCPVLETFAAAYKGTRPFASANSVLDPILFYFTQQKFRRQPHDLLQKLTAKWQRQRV

Assay [4] addresses T2, Ectonucleoside triphosphate diphosphohydrolase 8 (Homo sapiens) (UniProt Q5MY95).
T2 sequence (whole entry): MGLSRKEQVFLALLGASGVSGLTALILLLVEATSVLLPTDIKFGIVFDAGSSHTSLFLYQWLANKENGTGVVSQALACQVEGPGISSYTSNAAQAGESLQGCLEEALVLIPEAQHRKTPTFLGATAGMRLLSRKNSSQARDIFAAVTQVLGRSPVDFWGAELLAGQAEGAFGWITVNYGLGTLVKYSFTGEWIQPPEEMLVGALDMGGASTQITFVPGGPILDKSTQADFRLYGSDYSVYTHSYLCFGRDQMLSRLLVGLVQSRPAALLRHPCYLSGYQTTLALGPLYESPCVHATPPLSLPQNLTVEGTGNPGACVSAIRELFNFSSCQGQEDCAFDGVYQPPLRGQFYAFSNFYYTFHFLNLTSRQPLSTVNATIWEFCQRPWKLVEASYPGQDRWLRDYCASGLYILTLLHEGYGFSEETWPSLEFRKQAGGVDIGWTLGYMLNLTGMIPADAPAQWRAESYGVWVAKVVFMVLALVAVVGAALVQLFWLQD
In words: Inhibition of human NTPDase 8 expressed in human 293T cells. The format is cell-based.

Assay [5] addresses P2Y purinoceptor 2 (Homo sapiens, UniProt P41231). In words: Agonist activity at human P2Y2 receptor expressed in human 1321N1 cells assessed as increase in intracellular calcium concentration by dual-excitation spectrofluorimetric analysis. The format is functional, cell-based. The method in brief: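 1321N1 astrocytoma cells stably expressing the receptor (turkey P2Y1, human P2Y2, human P2Y4, rat P2Y6) were grown with G-418 selection. Fura-2-loaded cell suspensions were exposed at 37 °C in 10 mM HEPES-buffered saline pH 7.4 with 1 mM CaCl2 and 1 mM MgCl2. Peak [Ca2+]i rise was measured over a range of concentrations to derive EC50.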

Assay [6] concerns the target T3, Ectonucleoside triphosphate diphosphohydrolase 2 (Homo sapiens) (UniProt Q9Y5L3).
T3 sequence (whole entry): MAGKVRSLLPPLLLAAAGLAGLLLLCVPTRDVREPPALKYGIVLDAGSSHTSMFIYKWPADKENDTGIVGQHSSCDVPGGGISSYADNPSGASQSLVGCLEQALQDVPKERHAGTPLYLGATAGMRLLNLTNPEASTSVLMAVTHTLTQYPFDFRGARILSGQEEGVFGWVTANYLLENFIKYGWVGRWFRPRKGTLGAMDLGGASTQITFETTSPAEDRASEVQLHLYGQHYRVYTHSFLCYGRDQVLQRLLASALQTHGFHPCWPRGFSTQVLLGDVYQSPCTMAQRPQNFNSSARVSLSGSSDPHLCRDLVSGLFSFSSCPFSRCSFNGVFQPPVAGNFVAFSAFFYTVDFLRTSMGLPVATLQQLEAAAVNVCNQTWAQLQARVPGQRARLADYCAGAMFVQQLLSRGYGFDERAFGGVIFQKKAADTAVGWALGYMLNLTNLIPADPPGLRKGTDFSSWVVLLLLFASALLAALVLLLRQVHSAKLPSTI
The experiment in a line: Inhibition of human NTPDase 2 expressed in human 293T cells. The format is cell-based.

Active and inactive are the calls of the source. The rule behind the calls is not given here.

P2Y purinoceptor 2, sequence (P41231 whole entry): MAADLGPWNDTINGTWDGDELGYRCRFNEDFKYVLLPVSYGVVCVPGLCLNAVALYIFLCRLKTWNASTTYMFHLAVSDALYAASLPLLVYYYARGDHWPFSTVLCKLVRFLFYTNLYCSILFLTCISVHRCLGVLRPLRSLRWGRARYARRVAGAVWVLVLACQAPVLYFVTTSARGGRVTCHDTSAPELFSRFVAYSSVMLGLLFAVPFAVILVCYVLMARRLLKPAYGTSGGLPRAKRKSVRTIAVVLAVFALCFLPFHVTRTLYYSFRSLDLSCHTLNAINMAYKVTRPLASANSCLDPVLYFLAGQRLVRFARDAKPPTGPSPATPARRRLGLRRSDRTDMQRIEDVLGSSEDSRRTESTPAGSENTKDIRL

As for `CSc1nc(N)c2ncn([C@@H]3O[C@H](COP(=O)(O)OP(=O)(O)CP(=O)(O)O)[C@@H](O)[C@H]3O)c2n1`, the result in assay [1], in assay [4], in assay [5] and in assay [6] was inactive. For the same compound, the Activity in assay [2] stood at 10%. Moreover, the result in assay [3] was Active.

As for `BP(=O)(OC[C@H]1O[C@@H](n2cnc3c(N)ncnc32)[C@H](O)[C@@H]1O)OP(=O)(O)CP(=O)(O)O` (stereo partly drawn), the result in assay [1], in assay [4], in assay [5] and in assay [6] was inactive. Besides, in assay [2], the Activity stood at 0%.

`BP(=O)(OC[C@H]1O[C@@H](n2cnc3c(N)nc(SC)nc32)[C@H](O)[C@@H]1O)OP(=O)(O)CP(=O)(O)O` (single isomer, unassigned; diastereomer A): the result in assay [1], in assay [4], in assay [5] and in assay [6] was inactive. Moreover, the Activity in assay [2] was 9.9%.

Take `BP(=O)(OC[C@H]1O[C@@H](n2cnc3c(N)nc(SC)nc32)[C@H](O)[C@@H]1O)OP(=O)(O)CP(=O)(O)O` (single isomer, unassigned; diastereomer B): the result in assay [1], in assay [4], in assay [5] and in assay [6] was inactive. In assay [2], the Activity stood at 0%. In addition, the outcome in assay [3] was Active.

`BP(=O)(OC[C@H]1O[C@@H](n2cnc3c(N)ncnc32)[C@H](O)[C@@H]1O)OP(=O)(O)CP(=O)(O)O` (single isomer, unassigned; diastereomer B): the outcome in assay [1], in assay [4], in assay [5] and in assay [6] was inactive. Also, in assay [2], the Activity worked out at 3%. In addition, the outcome in assay [3] was Active.
